An excerpt weighted towards active compounds, which were near 2.7% of everything screened.
ASAP1 inh: inhibitors of human ASAP1 ArfGAP activity, primary screen, biochemical, fluorescence polarization; 360,000 tested, 0.19% active; inhibition, % at 16.5 µM; Arf-GAP with SH3 domain, ANK repeat and PH domain-containing protein 1 (Homo sapiens), …; ASAP1-stimulated ARF1 GTP hydrolysis, GDP FP detection; AID 624377, 2012; in the data active = inhibition above about 25%;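 note: 0% = vehicle with enzyme and substrate and 100% = no enzyme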
ARFGAP1 inhibitor: inhibitors of rat ARFGAP1 GAP activity, primary screen, biochemical, fluorescence polarization, GDP tracer | inhibition, % at 16.5 µM | 360,000 tested, 0.26% active | AID 651572, 2012 | Arfgap1-stimulated ARF1 GTP hydrolysis, GDP FP detection;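 active = inhibition above a per-plate limit, mean inhibition of low control wells plus 3 SD, cut at about 25% in these data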;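 note: 0% = DMSO wells with enzyme and 100% = wells lacking Arfgap1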
Target sequence (Q62848 1-136 limits assumed): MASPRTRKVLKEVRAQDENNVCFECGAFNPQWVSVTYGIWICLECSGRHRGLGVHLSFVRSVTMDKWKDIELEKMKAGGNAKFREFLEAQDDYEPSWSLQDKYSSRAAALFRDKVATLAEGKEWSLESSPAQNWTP
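Material: rat Arfgap1 catalytic domain, aa 1-136; also added: human ARF1(Δ1-17)-GTP substrate; compound dosing: one concentration, 16.5 µM, DMSO 1.26%; incubation: GTP hydrolysis reaction 2 h at 25 °C; measured by: Tracer-displacement fluorescence polarization with EDTA stop, 620/688 nm; evaluation: % inhibition from polarization; repeats: one replicate per compound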
pPAFAH FP inh: pPAFAH enzyme inhibitors, primary screen, biochemical, fluorescence polarization, human. Platelet-activating factor acetylhydrolase (Homo sapiens), Q13093. recombinant pPAFAH, FP-rhodamine probe fluorescence polarization. inhibition, % at 3.39 µM. 330,000 tested, 1.5% active;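 active = inhibition above the mean inhibition across the screen plus 3 SD, cut at about 25% in these data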;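 note: inhibitors block binding of the rhodamine activity-based probe so polarization drops; 0% = enzyme with DMSO and 100% = wells lacking pPAFAH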
PAFAH2 inh: PAFAH2 enzyme inhibitors, primary screen, biochemical, fluorescence polarization, human | Platelet-activating factor acetylhydrolase 2, cytoplasmic (Homo sapiens), Q99487 | recombinant PAFAH2, FP-rhodamine activity probe | inhibition, % at 3.39 µM | 340,000 tested, 0.99% active | AID 492956, 2010;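 active = inhibition above the mean over all tested compounds plus 3 SD, cut at about 30% in these data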;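 note: inhibitors block probe labeling of enzyme so polarization drops; 0% = enzyme with DMSO and 100% = wells lacking PAFAH2 protein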
PAFAH1B2 inh: PAFAH1B2 enzyme inhibitors, primary screen, biochemical, fluorescence polarization, human; recombinant PAFAH1B2, FP-rhodamine activity probe; inhibition, % at 3.39 µM; 340,000 tested, 1.2% active; AID 492953, 2010;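 active = inhibition above the mean of all tested compounds plus 3 SD, cut at about 24% in these data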;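 note: 0% = enzyme with DMSO and 100% = wells lacking PAFAH1B2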
Target sequence (P68402 whole entry, looked up): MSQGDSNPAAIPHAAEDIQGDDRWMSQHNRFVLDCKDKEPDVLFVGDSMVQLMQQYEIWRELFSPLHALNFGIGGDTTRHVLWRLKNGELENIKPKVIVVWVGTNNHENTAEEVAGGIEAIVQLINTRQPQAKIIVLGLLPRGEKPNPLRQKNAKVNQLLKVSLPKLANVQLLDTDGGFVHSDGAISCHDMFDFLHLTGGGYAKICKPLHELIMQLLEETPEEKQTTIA
PAFAH1B3 FP inh: PAFAH1B3 enzyme inhibitors, primary screen, biochemical, fluorescence polarization, human. recombinant PAFAH1B3, FP-rhodamine probe. inhibition, % at 3.39 µM. 340,000 tested, 0.28% active. AID 492972, 2010;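 active = inhibition above the screen-wide average of all tested compounds plus 3 SD, cut at about 25% in these data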;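 note: 0% = enzyme with DMSO only and 100% = wells lacking PAFAH1B3 protein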
Target sequence (Q15102 whole entry, looked up): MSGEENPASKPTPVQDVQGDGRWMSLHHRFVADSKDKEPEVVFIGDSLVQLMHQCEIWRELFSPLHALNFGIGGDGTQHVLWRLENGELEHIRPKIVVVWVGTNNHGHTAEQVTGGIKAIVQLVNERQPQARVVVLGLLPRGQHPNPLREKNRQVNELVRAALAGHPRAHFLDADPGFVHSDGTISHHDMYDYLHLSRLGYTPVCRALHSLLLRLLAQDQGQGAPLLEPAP
ARFGAP1 inh conf: ARFGAP1 inhibitor hit confirmation, biochemical, fluorescence polarization, triplicate; ARFGAP1-stimulated ARF1 GTP hydrolysis, GDP tracer FP; inhibition, % at 16.5 µM; 890 tested, 30% active; AID 651608, 2012; shares compounds with ARFGAP1 inhibitor;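 active = average inhibition over triplicates above the hit cutoff set in the earlier primary screen, cut at about 25% in these data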;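 note: 0% = Arfgap1 plus ARF1-GTP with DMSO and 100% = wells lacking Arfgap1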
Numbers without * were called inactive.

What do the screens show for `CSc1ncnc2ncn(C)c12`?
ASAP1 inh: 4.7; ARFGAP1 inhibitor: -2.2; PAFAH2 inh: 4.8; PAFAH1B2 inh: 3.5; PAFAH1B3 FP inh: 0.1

Results for O=C(CN(C(=O)c1csnn1)c1ccccc1F)NCc1ccc2c(c1)OCO2 ?
ASAP1 inh: 3.6; ARFGAP1 inhibitor: 25.3*; pPAFAH FP inh: 8.7; PAFAH2 inh: -0.7; PAFAH1B2 inh: 4.2; PAFAH1B3 FP inh: 5.9; ARFGAP1 inh conf: 4.0

How did CCC1(C)Cc2ccccc2-c2nc(NCCO)[nH]c(=O)c21 (stereo not drawn) do in these assays?
ASAP1 inh: 9.9; ARFGAP1 inhibitor: 6.6; pPAFAH FP inh: 3.9; PAFAH2 inh: 2.7; PAFAH1B2 inh: 5.0; PAFAH1B3 FP inh: -6.3

Results for CCCOc1ccc(C(=O)N/N=C/c2c[nH]c3ccc(Br)cc23)cc1 ?
ASAP1 inh: 11.1; ARFGAP1 inhibitor: 24.7*; pPAFAH FP inh: 27.0*; PAFAH2 inh: -0.5; PAFAH1B2 inh: 7.4; PAFAH1B3 FP inh: 9.2; ARFGAP1 inh conf: 14.2

Results for COc1ccc2cc(C(=O)/C=C/c3cc(OC)c(O)c(OC)c3)ccc2c1 ?
ASAP1 inh: 14.5; ARFGAP1 inhibitor: 25.6*; pPAFAH FP inh: 21.3; PAFAH2 inh: 1.4; PAFAH1B2 inh: 3.1; PAFAH1B3 FP inh: 5.1; ARFGAP1 inh conf: 13.4

How did O=C(COC(=O)c1ccccc1NC(=O)c1ccco1)NC1CC1 do in these assays?
ASAP1 inh: 1.7; ARFGAP1 inhibitor: 10.0; pPAFAH FP inh: 4.3; PAFAH2 inh: 0.3; PAFAH1B2 inh: -3.9; PAFAH1B3 FP inh: 2.7

How did COc1cc(/C=N/Nc2ccc(C(F)(F)F)cn2)ccc1O do in these assays?
ASAP1 inh: 9.1; ARFGAP1 inhibitor: 28.6*; pPAFAH FP inh: 10.7; PAFAH2 inh: 1.0; PAFAH1B2 inh: 6.1; PAFAH1B3 FP inh: 8.5; ARFGAP1 inh conf: 4.3

How did O=C(Cc1c[nH]c2ccccc12)Nc1ccc(Nc2cccnc2)c(-c2ccc(OC(F)(F)F)cc2)c1 do in these assays?
ASAP1 inh: 4.2; ARFGAP1 inhibitor: 26.5*; ARFGAP1 inh conf: 9.7

What do the screens show for `COC(=O)c1ccc(N2CCN(C)CC2)c(NC(=O)COc2ccccc2Cl)c1`?
ASAP1 inh: 3.5; ARFGAP1 inhibitor: 27.4*; pPAFAH FP inh: -0.8; PAFAH2 inh: 7.3; PAFAH1B2 inh: 1.7; PAFAH1B3 FP inh: 1.0; ARFGAP1 inh conf: 2.3

How did COc1ccc(C(=O)N/C(=C\c2ccccc2)C(=O)NCc2cccnc2)cc1 do in these assays?
ASAP1 inh: -4.1; ARFGAP1 inhibitor: 24.9*; pPAFAH FP inh: 5.7; PAFAH2 inh: 3.9; PAFAH1B2 inh: 1.9; PAFAH1B3 FP inh: -0.9; ARFGAP1 inh conf: 1.8

Results for C[C@H](CO)N1C[C@H](C)[C@@H](CN(C)S(=O)(=O)c2ccccc2)Oc2ccc(NS(=O)(=O)c3ccccc3)cc2C1=O ?
ASAP1 inh: -5.8; ARFGAP1 inhibitor: 6.3; pPAFAH FP inh: 14.6; PAFAH2 inh: 12.8; PAFAH1B2 inh: 12.9; PAFAH1B3 FP inh: 9.0

How did CCOc1ccc(NC(=O)C2CCCN2S(=O)(=O)c2ccc(OCC)cc2)cc1 (stereo not drawn) do in these assays?
ASAP1 inh: -11.4; ARFGAP1 inhibitor: 10.1; pPAFAH FP inh: -4.5; PAFAH2 inh: -3.5; PAFAH1B2 inh: -1.3; PAFAH1B3 FP inh: 4.0

How did O=C(COC(=O)CSc1ccc([N+](=O)[O-])cc1)NCc1cccs1 do in these assays?
ASAP1 inh: 6.7; ARFGAP1 inhibitor: 26.4*; pPAFAH FP inh: 13.5; PAFAH2 inh: -5.1; PAFAH1B2 inh: 9.0; PAFAH1B3 FP inh: 3.5; ARFGAP1 inh conf: 8.9

Results for c1coc(-c2nc3c4ccccc4ccn3c2Cc2ccsc2)c1 ?
ASAP1 inh: 6.5; ARFGAP1 inhibitor: 16.4

What do the screens show for `Cc1ccc(/C=N\NC(=O)c2ccc3c(c2)OCO3)o1`?
ASAP1 inh: 9.8; ARFGAP1 inhibitor: -2.5; pPAFAH FP inh: 0.7; PAFAH2 inh: 0.5; PAFAH1B2 inh: 2.1; PAFAH1B3 FP inh: 2.2

Results for Cc1ccc(NC(=O)CSCC(=O)Nc2nnc(C)s2)cc1 ?
ASAP1 inh: 7.0; ARFGAP1 inhibitor: 9.1; pPAFAH FP inh: 4.6; PAFAH2 inh: 1.5; PAFAH1B2 inh: -1.6; PAFAH1B3 FP inh: 3.9

What do the screens show for `CC(C)[C@H](NC(=O)c1ccco1)C(=O)N1CCC[C@H]1C(=O)NCc1ccccc1`?
ASAP1 inh: 1.5; ARFGAP1 inhibitor: 11.9

Results for COC(=O)C1=C(C)OC(N)=C(C#N)C1C1CCCCC1 (stereo not drawn) ?
ASAP1 inh: 2.9; ARFGAP1 inhibitor: 26.3*; pPAFAH FP inh: 2.5; PAFAH2 inh: 1.5; PAFAH1B2 inh: 4.8; PAFAH1B3 FP inh: -4.1; ARFGAP1 inh conf: 0.1

What do the screens show for `Cn1cc(CCOCc2ccccc2)c2ccccc21`?
ASAP1 inh: -11.0; ARFGAP1 inhibitor: 9.7

Results for COc1cc(/C=N/NC(=O)c2ccc(Cl)c(S(N)(=O)=O)c2)ccc1OCC(N)=O ?
ASAP1 inh: -8.7; ARFGAP1 inhibitor: 44.0*; pPAFAH FP inh: 2.0; PAFAH2 inh: 1.0; PAFAH1B2 inh: -0.5; PAFAH1B3 FP inh: -2.6; ARFGAP1 inh conf: 7.7

How did CC(C)c1cccc(C(C)C)c1NC(=O)OC1CCCCC1 do in these assays?
ASAP1 inh: -11.0; ARFGAP1 inhibitor: 28.4*; ARFGAP1 inh conf: 4.5

What do the screens show for `COc1cc(C(=O)Nc2ccc3nc(N4CCN(C)CC4)cc(C)c3c2)cc(OC)c1OC`?
ASAP1 inh: 12.0; ARFGAP1 inhibitor: 28.9*; pPAFAH FP inh: 7.5; PAFAH2 inh: 5.8; PAFAH1B2 inh: 1.1; PAFAH1B3 FP inh: 3.4; ARFGAP1 inh conf: 25.4*

Results for CCN=C1S/C(=C\c2cn(CC)c3ccccc23)C(=O)N1CC ?
ASAP1 inh: 8.1; ARFGAP1 inhibitor: -9.7; pPAFAH FP inh: 8.6; PAFAH2 inh: 6.4; PAFAH1B2 inh: 6.0; PAFAH1B3 FP inh: 8.7

What do the screens show for `CC1(C(=O)Nc2ccc3c(c2)OCCO3)CN(S(C)(=O)=O)CC(=O)N1CCc1c[nH]c2ccccc12` (stereo not drawn)?
ASAP1 inh: 22.6; ARFGAP1 inhibitor: 2.7

How did Clc1ccc2c(N/N=C/c3ccccc3Br)ccnc2c1 do in these assays?
ASAP1 inh: 1.4; ARFGAP1 inhibitor: 26.6*; pPAFAH FP inh: -1.2; PAFAH2 inh: -6.0; PAFAH1B2 inh: -4.8; PAFAH1B3 FP inh: 2.1; ARFGAP1 inh conf: 25.6*

Screens deposited in PubChem by The Scripps Research Institute Molecular Screening Center.
